An excerpt weighted towards active compounds, which were near 2.1% of everything screened.
UCH37 inh: inhibitors of human deubiquitinating enzyme UCH37. purified proteasome/UCH37, Ub-AMC cleavage fluorescence. Q9Y5K5. hit rate 0.33% among 330,000. inhibition, % (no concentration beside the values). AID 588478;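 active = mean inhibition over replicate wells above about 20%, limit read from the data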;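 also: 0% = compound-free wells with enzyme and 100% = wells lacking proteasome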
Target sequence (Q9Y5K5 whole entry, looked up): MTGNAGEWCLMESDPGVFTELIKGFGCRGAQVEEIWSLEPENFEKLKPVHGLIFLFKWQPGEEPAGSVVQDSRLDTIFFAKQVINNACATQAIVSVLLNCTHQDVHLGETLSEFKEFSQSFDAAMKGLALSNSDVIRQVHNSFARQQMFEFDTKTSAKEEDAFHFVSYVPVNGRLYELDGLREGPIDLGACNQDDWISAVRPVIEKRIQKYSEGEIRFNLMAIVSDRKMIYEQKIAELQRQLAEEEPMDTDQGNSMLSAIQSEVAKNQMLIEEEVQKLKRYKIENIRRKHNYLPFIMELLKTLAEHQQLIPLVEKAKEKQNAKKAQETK
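Material: human UCH37 enzyme supplied as purified proteasome complex. Measure: % inhibition of Ub-AMC cleavage fluorescence. Medium: pH 7.4 Tris-HCl (50 mM) with ovalbumin, ATP-MgCl2, DTT. Times: 30 min preincubation with enzyme, 25 min cleavage at room temperature. Detection: AMC fluorescence intensity at 355/460 nm.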
iPSC survival up: hiPSC single-cell survival enhancement; ATPlite luminescence; 100% = ROCK inhibitor wells, 0% = DMSO; survival enhancement, % at 20 µM; hit rate 0.044% among 360,000; AID 602274; in the data active = survival enhancement above about 18%;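 also: cells exposed to compounds for 16 hours before the ATP read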
CRFBP-R2 block: antagonists of CRF-binding protein/CRF-R2 receptor complex. inhibition, % at 11.8 µM. HEK293 CRF-R2/CRF-BP, CRF-induced calcium fluorescence. hit rate 0.59% among 350,000. AID 588475;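 active = inhibition of the ligand-induced calcium signal above about 50% at the single tested concentration, limit read from the data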
beta cell repl: inducers of beta-cell replication in MIN6 cells. AID 2380. hit rate 0.29% among 330,000. proliferation, % at 10 µM. MIN6 cells proliferation, ATPlite luminescence, 48 h; cells starved in 0.2% serum; 100% = growth in 10% serum;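 active = compounds whose signal lies at least 3.5 SD above the mean of all wells on their plate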;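 also: 0% = DMSO-treated cells in low-serum medium and 100% = 10% serum control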
CRFBP-R2 agonist: agonists of human CRF-binding protein/CRF-R2 receptor complex; activation, % at 13.2 µM; hit rate 0.46% among 350,000; HEK293 CRF-R2/CRF-BP, calcium dye fluorescence (FLIPR); percent of saturating CRF peptide response;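 active = activation of at least 50%, plus an integration ratio under a set limit after plate pattern correction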;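 also: plate controls were neutral control wells without compound for no effect and CRF at EC100 for full effect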
H9c2 protect: myocardial damage modulation in H9c2 cells; H9c2 cardiomyocytes, H2O2 injury protection, ATPLite, 2 h; hit rate 0.63% among 360,000; protection from H2O2 cell death, % at 20 µM; AID 588492;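 active = compounds giving at least 50% protection of heart cells from peroxide-induced death in the single-dose screen, raw or plate-pattern-corrected value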;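 also: 0% = DMSO wells with peroxide and 100% = DMSO wells without peroxide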
Active calls of the source: *; · = not tested or not shown.

SMILES | UCH37 inh | iPSC survival up | CRFBP-R2 block | beta cell repl | CRFBP-R2 agonist | H9c2 protect
COc1ccc(/C(O)=C2/C(=O)C(=O)N(CCN(C)C)C2c2cccnc2)cc1OC (stereo unspecified) | 9.8 | 1.5 | -1.0 | -0.7 | 1.2 | 0.9
CC(CC(=O)Nc1ccc(OCc2ccccc2)cc1)=NNC(=O)C(=O)Nc1ccc(C)c(Cl)c1 | 2.2 | · | · | · | · | ·
CCN(CC(=O)NC(C)C)Cc1nc2sc3c(c2c(=O)[nH]1)CCC3 | · | -1.5 | -5.3 | -0.9 | -1.0 | 63.8*
NC(CC(=O)Nc1cc(C(F)(F)F)ccc1Cl)=NO | 1.4 | · | · | · | · | ·
CCC(c1nnnn1C1CCCC1)N1CCN(Cc2ccccc2)CC1 (stereo unspecified) | 1.5 | -1.0 | 102.6* | -1.5 | -1.4 | 12.3
Cc1c(C(=O)Nc2c(F)cccc2F)sc2ncn(CC(=O)N3CCCCC3)c(=O)c12 | 2.1 | 0.2 | 78.1* | -0.5 | -0.8 | -1.8
COc1ccccc1N(CC(=O)NCCSc1ccccc1)S(=O)(=O)c1ccccc1 | -0.6 | 0.1 | 8.6 | -5.2 | 1.3 | 7.3
COc1ccc(OC)c(C2CC(=O)c3c([nH]c(C(=O)OCC4CCCO4)c3C)C2)c1 (stereo unspecified) | 6.2 | -0.8 | 7.0 | -4.0 | -2.7 | 71.0*
COCc1cc(=O)n2[nH]c(-c3ccccc3)cc2n1 | -16.7 | 3.2 | 78.8* | 1.3 | -4.4 | 9.6
COc1cc(/C=C2/CC/C(=C/c3ccc(O)c(OC)c3)C2=O)ccc1O | 5.3 | 0.4 | -131.8 | -4.8 | 167.3* | 70.3*
CCNc1nc(NC(C)C)nc(Oc2ccc(C=NO)cc2)n1 | 1.5 | · | · | · | · | ·
CCN(CC)c1ccc(C(=O)O)cc1 | 1.1 | -0.4 | -3.2 | -0.5 | 2.4 | 4.3
O=C(O)c1cccc(-n2cccc2/C=C2/NC(=O)N(c3ccc(Cl)cc3)C2=O)c1 | 27.4* | -3.3 | 11.9 | · | 0.1 | -0.1
O=C(N/N=C/c1ccc(-c2cccc([N+](=O)[O-])c2)o1)c1ccc([N+](=O)[O-])cc1 | · | 0.1 | 12.8 | -5.1 | -1.5 | 71.9*
COc1ccc(CSCC(=O)NN=Cc2ccc(OCC(=O)NCc3ccco3)cc2)cc1 | -1.8 | · | · | · | · | ·
CCOC(=O)c1[nH]c(C)c(/C(O)=C2\C(=O)C(=O)N(CCCn3ccnc3)C2c2ccncc2)c1C (stereo unspecified) | 8.9 | -1.9 | -4.8 | -2.7 | -2.6 | -3.5
O=C1CC(c2ccc(Cl)cc2)SC(N(c2ccccc2)c2ccccc2)=N1 (stereo unspecified) | 6.2 | -1.6 | 113.9* | -5.5 | -0.2 | -2.9
N#C/C(=C\Nc1ccc2cn[nH]c2c1)c1nc(-c2ccccc2)cs1 | 1.2 | 2.0 | -3.1 | · | -0.7 | 6.0
NC(=O)c1ccc(NC(=O)CCC(=O)c2cccs2)cc1 | 1.5 | 62.2* | -9.8 | 0.1 | 0.7 | 0.3
O=C1C(Cl)=C(NCCc2ccccc2)C(=O)N1CCc1ccccc1 | -49.9 | 1.4 | -35.1 | -2.0 | 1.5 | -5.1
COc1ccccc1C(=O)NC(=O)COC(=O)CN1C(=O)NC(C)(C)C1=O | 1.9 | 0.8 | 10.3 | -1.4 | -1.9 | 5.8
COc1cccc(N/C(N)=N/c2nc(CSc3ccccn3)cc(=O)[nH]2)c1 | 5.5 | · | · | -3.6 | · | ·
CCOC(=O)/C(=C\c1ccc(N2CCC(c3ccccc3)=N2)cc1)C(C)=O | -148.6 | -4.0 | -105.0 | · | 99.2* | -5.9
Clc1ccc(C=Nc2c(-c3ccc(Cl)cc3)nc3n2CCS3)cc1 | 6.8 | · | · | · | · | ·
Cc1occc1C(=O)NC(C)C12CC3CC(CC(C3)C1)C2 (stereo unspecified) | -0.9 | -0.4 | 52.3* | -2.9 | -20.8 | 4.0
SMILES | UCH37 inh | iPSC survival up | CRFBP-R2 block | beta cell repl | CRFBP-R2 agonist | H9c2 protect
O=C(NN=Cc1ccc(F)cc1)c1ccc(Br)cc1 | 4.0 | · | · | · | · | ·
CCOc1ccc(C(=O)OCC(=O)Nc2cccnc2Cl)cc1OCC | -0.6 | -0.5 | 103.4* | -4.2 | 1.2 | 6.3
Cc1ccc(NC(=O)c2nc[nH]c2C(=O)NCCCNC(=O)c2[nH]cnc2C(=O)Nc2ccc(C)cc2)cc1 | · | 0.1 | 3.8 | -6.1 | -0.2 | 66.4*
CCCCc1n[nH]c2c1C(=NOCC)CC(C)(C)C2 | 2.3 | · | · | · | · | ·
O=C(NCCCNCc1ccccc1)C(=NO)c1ccccc1 | 1.2 | · | · | · | · | ·
c1ccc(-c2nn3c(-c4ccco4)nnc3s2)nc1 | 0.7 | -1.1 | -10.4 | -2.8 | -1.7 | 80.7*
CN(C(=O)CCS(=O)(=O)c1ccc2c(c1)oc(=O)n2C)C1CCCCC1 | 0.4 | -0.2 | 68.4* | -0.5 | -1.0 | -2.9
CCO/C(=C/c1sc2ccc(OC)cc2[n+]1CCCS(=O)(=O)[O-])CC | 21.3* | -0.6 | 9.3 | 1.8 | -1.4 | 0.1
O=C(Nc1ccccc1)Nc1ccc(O)c2ccccc12 | -17.6 | · | 70.1* | -4.2 | 0.1 | ·
CC1Nc2ncnc(N3CCN(c4ccccc4)CC3)c2N(Cc2ccc(Cl)cc2)C1=O (stereo unspecified) | 0.6 | -0.2 | -11.7 | -7.9 | 0.5 | 60.9*
CC(C)N1CCC(=O)NC1=O | 1.0 | -2.7 | 4.2 | · | -4.3 | 5.2
CN(C)c1ccc(NC(=O)COC(=O)Cn2nnc3ccccc32)cc1 | -2.0 | 0.5 | 93.2* | -0.5 | -0.3 | -0.9
CC1(Cc2ccc3c(c2)OCO3)NC(=O)NC1=O (stereo unspecified) | 1.1 | -1.1 | 56.0* | 1.8 | -2.5 | -3.4
CC(C)NC(=O)COC(=O)Cn1[nH]c(=O)c2ccccc2c1=O | 5.1 | 0.1 | 8.4 | -2.5 | -1.2 | 80.2*
O=C1c2ccccc2NC(c2cn[nH]c2-c2ccccc2)N1O (stereo unspecified) | 7.5 | 0.3 | 24.7 | -3.1 | -3.9 | 50.4*
Cc1ccc(/C=C2\SC(=S)N(Cc3ccccc3)C2=O)o1 | 1.5 | -0.3 | -13.2 | -3.5 | 0.4 | -3.6
CCOC(=O)c1c(NC(=O)COC(=O)CCNS(=O)(=O)c2ccccc2)sc(C(=O)NC)c1C | 4.4 | -0.3 | -21.9 | · | -5.0 | 7.8
CC(=NN=C(N)N)c1ccc(Cl)cc1 | 6.2 | · | · | · | · | ·
O=C(CC(=O)NC1CCCCC1)NN=Cc1ccccc1[N+](=O)[O-] | 5.1 | · | · | · | · | ·
O=C(c1ccco1)N1CCN(C(c2coc3ccc(Cl)cc3c2=O)c2nnnn2C2CCCC2)CC1 (stereo unspecified) | 3.6 | -2.2 | -26.9 | -4.8 | 13.8 | 43.3
COc1ccc(-c2cc(NC(C)=O)c3ncc(-c4cccc(C(C)=O)c4)n3c2)cc1OC | · | -1.1 | · | · | · | 110.7*
O=C(NC(C(=O)NN=Cc1cccc2ccccc12)c1n[nH]c(=O)c2ccccc12)c1ccccc1 (stereo unspecified) | 4.5 | · | · | · | · | ·
Cn1c(CCNC(=O)c2ccco2)nc2cc(NC(=O)c3ccco3)ccc21 | 2.6 | -1.3 | 107.9* | -0.9 | 0.3 | 1.2

Screens from PubChem BioAssay.
